Measured values reported in ChEMBL document CHEMBL1138367, “Synthesis and in vivo evaluation of non-hepatotoxic acetaminophen analogs” (Bioorg Med Chem, 2007).
The source made the active and inactive calls.

How the values were obtained:
[1] = Drug level in CD1 mouse urine assessed as glucuronate level at 3 mmol/kg, po; format: ADME, tissue-based; settings: in vivo
Method in brief: (§1)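 Two-month-old CD-1 mice, fasted overnight, given a single oral 3 mmol/kg dose in Tween 20 under light halothane. Housed two per metabolic cage, with food from 6 h; urine collected on ice over 24 h. After centrifugation and filtration, analysed by HPLC–MS on a C18 column with an ammonium acetate/acetonitrile gradient; UV detection at 280, 254 and 210 nm.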

[2] = Hepatotoxicity in C57BL/6 mouse; format: toxicity, organism-based; settings: in vivo
Mus musculus [3] = assay: Antiinflammatory activity in CD1 mouse by carrageenan-induced paw edema method; format: functional, organism-based
Method in brief: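 Male CD-1 mice dosed orally; 30 min later, under halothane, 50 µL 1% lambda-carrageenan in saline was injected into one hind plantar paw. Paw volume was measured by paw volume meter before and 4 h after injection, expressed as % of vehicle controls ± SEM; n = 4–5 per dose. Indomethacin 30 mg/kg po served as positive control.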

Mus musculus [4] = assay: Hepatotoxicity in CD1 mouse assessed as reduction in renal glutathione levels at 6 mmol/kg; format: toxicity, organism-based; settings: in vivo
Method in brief: (§2)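 Male CD-1 mice (20–30 g), fasted, given 6 mmol/kg orally; killed 3 h later and livers perfused with heparinized saline. Liver homogenized to 5% w/v and kidney to 10% w/v in 5% MPA, then centrifuged 3000g for 10 min at 4 °C. Glutathione in supernatant measured by colorimetric kit; n = 8–12.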

[5] = (§3) Toxicity in CD1 mouse assessed as mortality at 6 mmol/kg; format: organism-based; settings: CD1, mouse, in vivo, 6 mmol/kg; read-out: Activity
Method in brief: (§4)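 CD-1 mice, fasted overnight, given a single oral dose of 6 mmol/kg by esophageal cannula under brief halothane anesthesia. Deaths recorded 24 h after dosing, expressed as a fraction of the group (n = 10).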

Mus musculus [6] = assay: Hepatotoxicity in CD1 mouse assessed as reduction in hepatic glutathione levels at 6 mmol/kg; format: toxicity, organism-based; settings: in vivo; method in brief: as §2
HepG2 [7] = assay: Upregulation of Fas-ligand in HEPG2 cells by Western blot; format: functional, cell-based; settings: Homo sapiens
Method in brief: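 HEPG-2 cells at 80% confluence, serum-starved 6–8 h (EMEM, 0.5% FBS), then treated with 100 µM for the times indicated at 37 °C. Fas-ligand measured by Western blot on extracts normalised for protein (15–20 µg loaded), Fas-L-specific antibody, ECL detection, densitometric quantitation.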

Mus musculus [8] = assay: Hepatotoxicity in CD1 mouse assessed as increased plasma GPT levels at 6 mmol/kg; format: toxicity, organism-based; settings: in vivo
Method in brief: (§5)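 Male CD-1 mice (20–30 g), fasted overnight, received 6 mmol/kg orally by esophageal cannula. At 24 h, blood was collected by decapitation into heparinized syringes and plasma obtained by centrifugation at 4 °C. GPT and GOT were determined with a spectrophotometric kit; n = 8–12. Mortality was recorded at 24 h.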

HepG2 [9] = assay: Activation of CAR in HEPG2 cells at 100 uM by Western blot; format: functional, cell-based; settings: Homo sapiens
Method in brief: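 HEPG-2 cells in EMEM/NEAA/10% FBS, 37 °C, 5% CO2; at 80% confluence held 6–8 h in EMEM with 0.5% FBS, then treated at 100 µM for the times indicated. CAR detected by Western blot on cell extracts (15–20 µg protein, 8–16% gel) with human CAR-specific antibody and ECL, then quantified by densitometry.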

Mus musculus [10] = assay: Analgesic activity in CD1 mouse upto 6620 umol/kg by tail flick test; format: functional, organism-based
Method in brief: (§6)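 Oral doses given to fasted mice. A focused light beam was aimed at the tail, with intensity set for baseline latencies of 3–4 s; withdrawal latency was recorded by photoelectric cell. Testing was done blind.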

HepG2 [11] = assay: Hepatotoxicity against HEPG2 cells at 100 uM after 6 to 8 hrs by tryptan blue exclusion test; format: functional, cell-based; settings: Homo sapiens
Method in brief: (§7)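 HEPG-2 cells at 80% confluence were serum-starved 6–8 h (EMEM, 0.5% FBS), then exposed to the compound for 6–8 h at 37 °C. Cell toxicity was assessed by Trypan blue exclusion.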

Mus musculus [12] = assay: Hepatotoxicity in CD1 mouse assessed as increased plasma GOT levels at 6 mmol/kg; format: toxicity, organism-based; settings: in vivo; method in brief: as §5
Mus musculus [13] = species: Mus musculus; assay: Analgesic activity in CD1 mouse by formalin-induced pain model after 30 mins; format: functional; settings: for ED50: CD1, 0.5 h
Method in brief: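 Oral dosing (fasted, halothane, esophageal cannula) 30 min before sc injection of 30 µL 5% buffered formalin into one hind plantar paw. Paw-licking time recorded in 5-min blocks over 90 min; mice habituated to the test box 90 min the day before. Three-way ANOVA (drug × dose × time) with Tukey; ED50 by nonlinear regression.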

Mus musculus [14] = assay: Analgesic activity in CD1 mouse assessed as acetic acid-induced writhing at 1 mmol/kg, po after 1 hr; format: functional
Method in brief: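 Mice fasted overnight, dosed orally by esophageal cannula under brief halothane, 1 mmol/kg; 1 h reading, n = 9–16 per group. Writhing induced by ip 0.4% acetic acid, 10 mL/kg, given 25 min after drug; writhes counted for 10 min starting 5 min after injection. Expressed as % analgesia ± SEM.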

Mus musculus [15] = species: Mus musculus; assay: Analgesic activity in CD1 mouse by acetic acid-induced writhing test after 30 to 40 mins; format: functional
Method in brief: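 Overnight-fasted mice given several oral doses by esophageal cannulation under brief halothane. Acetic acid 0.4% (10 mL/kg ip) injected 25 min post-dose; writhes counted over 10 min from 5 min after injection, i.e. 30–40 min after dosing. Percent analgesia vs vehicle; two-way ANOVA with Tukey; ED50 by nonlinear regression.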

Mus musculus [16] = assay: Hepatotoxicity in mouse assessed as plasma GPT levels at 3.7 mmol/kg, po after 24 hrs; format: toxicity, organism-based; settings: in vivo
Method in brief: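 C57BL/6 mice given a single 3.7 mmol/kg oral dose; plasma GPT measured spectrophotometrically 24 h later and reported as SF units/mL ± SD.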

HepG2 [17] = assay: Hepatotoxicity against HEPG2 cells at 200 uM after 6 to 8 hrs by tryptan blue exclusion test; format: functional, cell-based; settings: Homo sapiens; method in brief: as §7
HepG2 [18] = assay: Induction of apoptosis in HEPG2 cells at 100 uM after 6 to 8 hrs by Hoechst staining; format: functional, cell-based; settings: Homo sapiens
Method in brief: (§8)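 Serum-starved HEPG-2 cells were treated 6–8 h at 37 °C (100 µM). After washing with PBS, cells were stained with Hoechst (2 µM final) for 45 min at 37 °C. Apoptotic cells were detected by confocal fluorescence microscopy.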

Mus musculus [19] = assay: Analgesic activity in CD1 mouse upto 6620 umol/kg by hot plate assay; format: functional, organism-based
Method in brief: (§9)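 Oral doses given to overnight-fasted mice. Latency to lick the hind paw was recorded on a 54 ± 1 °C hot plate, with a 30 s cut-off assigned to non-responders. Testing was done blind.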

Mus musculus [20] = assay: Hepatotoxicity in CD1 mouse assessed as plasma GPT levels at 6 mmol/kg; format: toxicity, organism-based; settings: in vivo
Method in brief: (§10)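 CD-1 mice, fasted overnight, dosed orally with 6 mmol/kg by esophageal cannula under brief halothane anesthesia, or vehicle. Blood collected after decapitation at 24 h into heparinized syringes. Plasma spun 3000 rpm for 10 min at 4 C. GPT and GOT activity measured with a spectrophotometric kit. n = 8–12.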

Mus musculus [21] = assay: as §3; format: organism-based; settings: mouse, in vivo; method in brief: as §4
Mus musculus [22] = assay: Hepatotoxicity in CD1 mouse assessed as renal glutathione levels at 6 mmol/kg; format: toxicity, organism-based; settings: in vivo
Method in brief: (§11)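 Male CD-1 mice (20–30 g), fasted overnight, received 6 mmol/kg orally by esophageal cannula under brief halothane anesthesia, or vehicle. At 3 h the livers were saline-perfused. Liver was homogenized 5% w/v and kidney 10% w/v in 5% MPA, then centrifuged 3000g for 10 min at 4 C. Supernatant glutathione read colorimetrically. n = 8–12.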

Mus musculus [23] = assay: Hepatotoxicity in CD1 mouse assessed as plasma GOT levels at 6 mmol/kg; format: toxicity, organism-based; settings: in vivo; method in brief: as §10
Mus musculus [24] = assay: Analgesic activity in CD1 mouse upto 3010 umol/kg by hot plate assay; format: functional, organism-based; method in brief: as §9
HepG2 [25] = assay: Hepatotoxicity against HEPG2 cells after 6 to 8 hrs by tryptan blue exclusion test; format: functional, cell-based; settings: Homo sapiens; method in brief: as §7
HepG2 [26] = assay: Induction of apoptosis in HEPG2 cells by Hoechst staining; format: functional, cell-based; settings: Homo sapiens; method in brief: as §8
Mus musculus [27] = assay: Analgesic activity in CD1 mouse upto 3010 umol/kg by tail flick test; format: functional, organism-based; method in brief: as §6
[28] = Drug level in CD1 mouse urine assessed as unmetabolized fractions at 3 mmol/kg, po; format: ADME, tissue-based; settings: read-out: Activity; method in brief: as §1
Mus musculus [29] = assay: Hepatotoxicity in CD1 mouse assessed as hepatic glutathione levels at 6 mmol/kg; format: toxicity, organism-based; settings: in vivo; method in brief: as §11
[30] = Drug level in CD1 mouse urine assessed as 2-{[(4-Hydroxyphenylcarbamoyl)methyl]sulphamoyl}benzoic acid level at 3 mmol/kg, po; format: ADME, tissue-based; settings: in vivo; method in brief: as §1
[31] = Drug level in CD1 mouse urine assessed as glucuronate level; format: ADME, tissue-based; settings: in vivo

O=C(CN1C(=O)c2ccccc2S1(=O)=O)Nc1ccc(O[C@@H]2O[C@H](C(=O)O)[C@@H](O)[C@H](O)[C@H]2O)cc1 showed an Activity [1] of 32%.

With CC(=O)Nc1ccc(O)cc1 [ACETAMINOPHEN] the LD50 [2] was 3700 µmol/kg, the Activity (Mus musculus [3]) was “inactive” and the Activity (Mus musculus [4]) was “Active”. The mortality [5] was 40%, the Activity (Mus musculus [6]) was “Active” and the Activity (HepG2 [7]) was “Active”. The Activity (Mus musculus [8]) was “Active”, the Activity (HepG2 [9]) was “Active” and the Activity (Mus musculus [10]) was “inactive”. The Activity (HepG2 [11]) was “Active”, the Activity (Mus musculus [12]) was “Active” and the Activity (Mus musculus [13]) was “Dose-dependent effect”. For the same compound, the ED50 (Mus musculus [13]) was 1900 µmol/kg, the Activity (Mus musculus [14]) was 61.32% and the Activity (Mus musculus [15]) was “Dose-dependent effect”. For the same compound, the ED50 (Mus musculus [15]) was 1290 µmol/kg, the Activity (Mus musculus [16]) was 299.01 U/ml and the Activity (HepG2 [17]) was “Active”. The Activity (HepG2 [18]) was “Active” and the Activity (Mus musculus [19]) was “inactive”.

Compound O=C(CCCCN1C(=O)c2ccccc2S1(=O)=O)Nc1ccc(O)cc1 has an Activity (Mus musculus [14]) of 32.56% and an Activity (Mus musculus [16]) of 44.16 U/ml.

With O=C(CCN1C(=O)c2ccccc2S1(=O)=O)Nc1ccc(O)cc1 the Activity (Mus musculus [14]) was 43.8% and the Activity (Mus musculus [16]) was 28.85 U/ml.

In the case of O=C(CCCN1C(=O)c2ccccc2S1(=O)=O)Nc1ccc(O)cc1, the Activity (Mus musculus [14]) is reported as 28.9% and the Activity (Mus musculus [16]) is reported as 82.62 U/ml.

For O=C(CCCCCN1C(=O)c2ccccc2S1(=O)=O)Nc1ccc(O)cc1, the Activity (Mus musculus [14]) was 53.72% and the Activity (Mus musculus [16]) was 29.52 U/ml.

For O=C(CN1C(=O)c2ccccc2S1(=O)=O)Nc1ccc(O)cc1, the Activity (Mus musculus [3]) was “inactive”, the Activity (Mus musculus [20]) was “Not Active” and the Activity (Mus musculus [21]) was “Not Active”. For the same compound, the Activity (Mus musculus [22]) was “Not Active”, the Activity (HepG2 [7]) was “inactive” and the Activity (Mus musculus [23]) was “Not Active”. The Activity (Mus musculus [24]) was “inactive”, the Activity (HepG2 [25]) was “inactive” and the Activity (HepG2 [9]) was “inactive”. The Activity (HepG2 [26]) was “inactive”, the Activity (Mus musculus [27]) was “inactive” and the Activity (Mus musculus [13]) was “Dose-dependent effect”. For the same compound, the ED50 (Mus musculus [13]) was 260 µmol/kg, the Activity (Mus musculus [14]) was 62.42% and the dose excreted [28] was 0.9%. The Activity (Mus musculus [29]) was “Not Active”, the Activity (Mus musculus [15]) was “Dose-dependent effect” and the ED50 (Mus musculus [15]) was 640 µmol/kg. The Activity (Mus musculus [16]) was 30.5 U/ml.

In the case of O=C(CNS(=O)(=O)c1ccccc1C(=O)O)Nc1ccc(O)cc1, the Activity [30] is reported as 38.6%.

Work on O=C(CNS(=O)(=O)c1ccccc1C(=O)O)Nc1ccc(O[C@@H]2O[C@H](C(=O)O)[C@@H](O)[C@H](O)[C@H]2O)cc1 yielded an Activity [31] of 23.7%.
